How the values were obtained:
[1] = system: advanced solid tumors (MEC, GIST, ATC, malignant effusions, miscellaneous tumor types); type: in vivo, human
Method in brief: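 Adults with advanced, incurable tumours received 1,000 mg/day, split 600 mg morning and 400 mg evening, continued to progression or unacceptable toxicity. Response was assessed locally by imaging at baseline and every 2 months per RECIST version 1.1, with readings not blinded to visit order. Data cutoff was 31 January 2018.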

patients with TGCT = conditions: cited from earlier work
[2] = system: patients with advanced solid tumors (TGCT and non-TGCT cohorts); assay: Drug exposure: treatment duration, dose reductions, drug holidays; type: in vivo, human
Method in brief: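 Adult patients at 12 US centres took 1,000 mg/day (600 mg morning, 400 mg evening) until progression or unacceptable toxicity. Dose changes, usually in 200 mg/day steps, and temporary holds for toxicity or other reasons were allowed. Exposure was tallied to the 31 January 2018 cutoff. Months were computed as days divided by 30.4167.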

[3] = system: tenosynovial giant cell tumor (TGCT); conditions: patients with TGCT, usually; cited from earlier work
[4] = system: patients with advanced solid tumors (TGCT and non-TGCT cohorts); assay: Safety: adverse events, laboratory assessments, ECG; type: in vivo, human
[5] = system: tenosynovial giant cell tumor (TGCT); assay: Tumor response by RECIST 1.1; type: in vivo, human
[6] = system: tenosynovial giant cell tumor (TGCT); conditions: 3 of the 4 TGCT patients; cited from earlier work
[7] = 13 TGCT subjects that remained on treatment, as of February 2021

Q: For `FC(F)(F)c1ccc(CNc2ccc(Cc3c[nH]c4ncc(Cl)cc34)cn2)cn1` [pexidartinib], which “patients with prolonged (>6 months) SD” value ([1]; non-TGCT) is on record?
A: Its value is 6 patients.

Q: And the “median progression-free survival (PFS)” value ([1]; non-TGCT patients)?
A: Its value is 56 days.

Q: And the “patients with partial response (PR)” value ([1]; non-TGCT population (n = 52))?
A: Its value is 1 patients.

Q: And the “patients with stable disease (SD) as best response” value ([1]; non-TGCT population (n = 52))?
A: Its value is “Fifteen”.

Q: And the “time of presentation of serious liver toxicity” value (patients with TGCT; all cases, weeks of treatment)?
A: The value was no more than 8 weeks.

Q: What about the “isolated aminotransferase elevations, share of hepatic adverse reactions” value (patients with TGCT; long-term treatment) of the same molecule?
A: Its value is greater than 90%.

Q: What about the “patients who had a drug holiday” value ([2]; of the 39 patients with TGCT) of the same molecule?
A: Its value is 27 (69%) n (%).

Q: What about the “patients who required dose reduction” value ([2]; of the 39 patients with TGCT) of the same molecule?
A: The value was 24 (62%) n (%).

Q: What about the “patients who experienced a drug holiday” value ([2]; of the 91 patients) of the same molecule?
A: Its value is 40 (44%) n (%).

Q: What about the “patients who required dose reduction” value ([2]; of the 91 patients) of the same molecule?
A: The value was 30 (33%) n (%).

Q: What about the “time to radiologic response” value [3] of the same molecule?
A: The value was no more than 4 months.

Q: And the “cases meeting Hy's law criteria” value ([4]; all 91 patients)?
A: Its value is “no cases that met criteria for Hy's law”.

Q: What about the “decreases in platelets, hemoglobin, white blood cells (neutrophils, lymphocytes): grade” value ([4]; all patients) of the same molecule?
A: The value was “generally grade 2 or less”.

Q: What about the electrocardiogram abnormalities ([4]; all patients) of the same molecule?
A: The electrocardiogram abnormalities was “No patient had clinically significant electrocardiogram abnormalities”.

Q: What about the “AST increase, treatment-related AE of grade ≥ 3” value ([4]; non-TGCT patients) of the same molecule?
A: Its value is 4%.

Q: And the “fatigue, treatment-related AE of grade ≥ 3” value ([4]; non-TGCT patients)?
A: Its value is 6%.

Q: And the “hypophosphatemia, treatment-related AE of grade ≥ 3” value ([4]; non-TGCT patients)?
A: The value was 4%.

Q: What about the “patients with grade 3 elevations in aminotransferase levels” value ([4]; of the 91 patients) of the same molecule?
A: The value was 6 patients.

Q: And the “alanine aminotransferase increase, grade ≥ 3 treatment-related AE” value ([4]; patients with TGCT)?
A: Its value is 10%.

Q: What about the “aspartate aminotransferase (AST) increase, grade ≥ 3 treatment-related AE” value ([4]; patients with TGCT) of the same molecule?
A: The value was 8%.

Q: What about the “hypophosphatemia, grade ≥ 3 treatment-related AE” value ([4]; patients with TGCT) of the same molecule?
A: The value was 10%.

Q: What about the “nausea, treatment-related AE” value ([4]; patients with TGCT) of the same molecule?
A: The value was 56%.

Q: What about the “periorbital edema, treatment-related AE” value ([4]; patients with TGCT) of the same molecule?
A: The value was 39%.

Q: What about the “pruritus, treatment-related AE” value ([4]; patients with TGCT) of the same molecule?
A: The value was 31%.

Q: What about the “median DOR” value [5, 7] of the same molecule?
A: The value was 1,529 days.

Q: What about the “median PFS” value [5, 7] of the same molecule?
A: The value was 1,764 days.

Q: And the “patients with TGCT who achieved a response, RECIST 1.1” value ([5]; CR + PR, of 39 FAS)?
A: The value was 24 patients.

Q: What about the “PR, RECIST 1.1” value ([5]; TGCT) of the same molecule?
A: Its value is 22 patients.

Q: What about the “complete response (CR), RECIST 1.1” value ([5]; TGCT) of the same molecule?
A: The value was 2 patients.

Q: And the “patients who progressed while on therapy, modified tumor response criteria” value ([5]; TGCT)?
A: Its value is 3 patients.

Q: And the “patients with SD that lasted for at least 6 months, RECIST 1.1” value ([5]; TGCT)?
A: Its value is 8 patients.

Q: What about the “patients with at least a 50% reduction in sum of longest tumor diameter” value ([5]; TGCT) of the same molecule?
A: Its value is “Fifteen”.

Q: What about the “disease control rate (DCR = CR + PR + SD), RECIST 1.1” value ([5]; TGCT FAS (n = 39)) of the same molecule?
A: Its value is 82%.

Q: What about the “disease control rate (DCR = CR + PR + SD), RECIST 1.1” value ([5]; TGCT efficacy-evaluable (n = 37)) of the same molecule?
A: The value was 86%.

Q: What about the “objective response rate (ORR), RECIST 1.1 per local reading” value ([5]; TGCT efficacy-evaluable population (n = 37)) of the same molecule?
A: Its value is 65%.

Q: What about the “25th percentile for duration of response (DOR)” value ([5]; TGCT, RECIST 1.1) of the same molecule?
A: Its value is 943 days.

Q: What about the “ORR, RECIST 1.1” value ([5]; both the FAS and efficacy-evaluable TGCT populations) of the same molecule?
A: Its value is “over 60%”.

Q: What about the “RECIST response in patients who had previously received other TKI treatment” value [6] of the same molecule?
A: Its value is 75%.

From publication PMC9401544 (Clinical Cancer Research, 2021)
